Activity calls are given as the source filed them. The rule behind the calls is not given here.
Key:
RAW264.7 [1] = test: Downregulation of LPS-induced TNF-alpha level in mouse RAW264.7 cells at 10 mg/L after 18 hrs by ELISA; assay type: functional, cell-based
How it was run: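 ELISA of secreted TNF-α in culture medium of RAW264.7 cells treated 18 h with LPS 100 ng/mL alone or with peptide at 10 mg/L. Samples were run in duplicate; release was normalized to untreated controls.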

Escherichia coli = test: microbe, parasite or virus in culture; conditions: ATCC 25922, 18 h
RAW264.7 [2] = test: Cytotoxicity in mouse RAW264.7 cells after 24 hrs by MTT assay; assay type: cell-based; conditions: raw264.7, 24 h
Pseudomonas aeruginosa [3] = test: Antibiofilm activity in Pseudomonas aeruginosa ATCC 27853 assessed as reduction in biomass after 24 hrs by crystal violet staining-based method; assay type: functional
How it was run: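 Overnight culture was diluted 1:100 and grown 24 h at 37 °C to form biofilms. Loose cells were removed and fresh broth added with peptide at 1×, 4× or 8× MIC for another 24 h. Biofilms were stained with 0.1% crystal violet for 10 min, washed, and dye extracted in 95% ethanol before reading absorbance. Results are % of untreated biofilm; three repeats in duplicate, mean ± SD.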

Pseudomonas aeruginosa [4] = test: Antibiofilm activity against Pseudomonas aeruginosa ATCC 27853 assessed as reduction in cell density of biofilm at 4 times MIC after 1 hr by SEM analysis; assay type: functional
How it was run: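 Biofilm imaging: biofilms grown on sterile coverslips in 12-well wells were treated with peptides at 4 × MIC for 1 h, then fixed overnight in 2.5% glutaraldehyde and viewed by SEM. Untreated control. At least three repeats.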

Pseudomonas aeruginosa [5] = test: Antibacterial activity against Pseudomonas aeruginosa ATCC 27853 assessed as induction of outer membrane permeabilization by measuring NPN uptake by spectrofluorophotometric analysis; assay type: functional
How it was run: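 Exponential-phase cells were washed in HEPES pH 7.4 with 5 mM glucose and diluted to about 10^5 CFU/mL. NPN was added at 10 µM final, then peptide at varying concentrations. Fluorescence (ex 350/em 420 nm) was followed to plateau. Values are % NPN uptake relative to polymyxin B at 10 mg/L (100%). Three experiments, duplicates.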

RAW264.7 [6] = test: Inhibition of LPS-induced TLR4 negative regulation in mouse RAW264.7 cells at 10 mg/L after 18 hrs by Western blot analysis; assay type: functional, cell-based
How it was run: (§1)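 Western blot of RAW264.7 lysates after 18 h with LPS at 100 ng/mL, with or without peptide at 10 mg/L. Lysates were run on 8% or 12% SDS-PAGE, transferred to PVDF and blocked in 5% milk/TBST. Primary antibodies were applied at 4 °C overnight, then HRP secondary and ECL detection. β-actin was the loading control.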

Pseudomonas aeruginosa [7] = test: Antibacterial activity against Pseudomonas aeruginosa CICC 21625 after 18 hrs by broth microdilution method; assay type: functional; conditions: CICC 21625, 18 h
How it was run: (§2)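 Broth microdilution in Mueller-Hinton broth. Exponential-phase bacteria (37 °C, 220 rpm shaking) were diluted to about 1 × 10^6 CFU/mL and mixed 1:1 with two-fold serial peptide dilutions. MIC is the lowest concentration with no visible turbidity after 18 h at 37 °C. Controls were uninoculated MHB and untreated culture. Run at least three times, two replicates each.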

Pseudomonas aeruginosa [8] = test: Antibacterial activity against gentamicin-resistant Pseudomonas aeruginosa 11421 after 18 hrs by broth microdilution method; assay type: functional; conditions: Pseudomonas aeruginosa, 11421, 18 h
How it was run: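 Broth microdilution in Mueller-Hinton broth. Exponential-phase bacteria (37 °C, 220 rpm shaking) were diluted to about 1 × 10^6 CFU/mL and mixed 1:1 with two-fold serial peptide dilutions. Controls were uninoculated MHB and untreated culture. Run at least three times, two replicates each.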

RAW264.7 [9] = test: Downregulation of LPS-induced IL-1beta mRNA expression in mouse RAW264.7 cells at 10 mg/L after 18 hrs by real-time PCR analysis; assay type: functional, cell-based
How it was run: (§3)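 qRT-PCR: RAW264.7 cells were stimulated with LPS (100 ng/mL) with or without peptide at 10 mg/L for 18 h at 37 °C. Total RNA was taken up with TRIzol. Transcript levels were normalized to GAPDH and expressed as fold change versus untreated cells. Three experiments, triplicates each.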

Pseudomonas aeruginosa [10] = test: Antibacterial activity against Pseudomonas aeruginosa ATCC 27853 after 18 hrs in presence of FeCl3 by broth microdilution method; assay type: functional; conditions: ATCC 27853, 18 h
How it was run: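 Broth microdilution MIC against ATCC 27853 in Mueller-Hinton broth with added salt at final concentrations: NaCl 150 mM, KCl 4.5 mM, NH4Cl 6 µM, ZnCl2 8 µM, FeCl3 4 µM. Inoculum about 1 × 10^6 CFU/mL from exponential phase, mixed 1:1 with two-fold peptide dilutions. MIC read as no visible turbidity after 18 h at 37 °C.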

Pseudomonas aeruginosa [11] = test: Antibacterial activity against Pseudomonas aeruginosa CICC 21630 after 18 hrs by broth microdilution method; assay type: functional; conditions: CICC 21630, 18 h; how it was run: as §2
Lipopolysaccharide (LPS) [12] = test: Binding affinity to Pseudomonas aeruginosa ATCC 27853 LPS by SPR spectroscopic analysis
How it was run: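 Biacore SPR. Peptides were amine-coupled to CM5 chips at 20 µg/mL in 10 mM acetate pH 6.0, giving about 1300 RU. LPS at 3.125–12.5 µg/mL in 20 mM Tris/100 mM NaCl pH 7.4 was flowed at 10 µL/min. Surfaces were regenerated with 50 mM NaOH plus 0.05% SDS. Three independent runs.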

RAW264.7 [13] = test: Downregulation of LPS-induced TNF-alpha mRNA expression in mouse RAW264.7 cells at 10 mg/L after 18 hrs by real-time PCR analysis; assay type: functional, cell-based; how it was run: as §3
Lipopolysaccharide (LPS) [14] = test: Inhibition of BODIPY-TR-cadaverine binding to Pseudomonas aeruginosa 10 LPS by fluorescence spectrophotometric analysis
Pseudomonas aeruginosa [15] = test: Antibacterial activity against ceftazidime-resistant Pseudomonas aeruginosa 11431 after 18 hrs by broth microdilution method; assay type: functional; conditions: Pseudomonas aeruginosa, 11431, 18 h; how it was run: as §2
RAW264.7 [16] = test: Inhibition of LPS-induced iNOS expression in mouse RAW264.7 cells at 10 mg/L after 18 hrs by Western blot analysis; assay type: functional, cell-based; how it was run: as §1
Pseudomonas aeruginosa [17] = test: Antibacterial activity against Pseudomonas aeruginosa CICC 10419 after 18 hrs by broth microdilution method; assay type: functional; conditions: CICC 10419, 18 h; how it was run: as §2
Pseudomonas aeruginosa [18] = test: Antibacterial activity against Pseudomonas aeruginosa 26305 clinical isolate after 18 hrs by broth microdilution method; assay type: functional; conditions: Pseudomonas aeruginosa, 26305, 18 h
Pseudomonas aeruginosa [19] = test: Antibacterial activity against Pseudomonas aeruginosa 21328 clinical isolate after 18 hrs by broth microdilution method; assay type: functional; conditions: Pseudomonas aeruginosa, 21328, 18 h
Pseudomonas aeruginosa [20] = test: Antibacterial activity against Pseudomonas aeruginosa ATCC 27853 after 18 hrs in presence of MgCl2 by broth microdilution method; assay type: functional; conditions: ATCC 27853, 18 h
How it was run: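 Broth microdilution MIC in MHB against the reference strain. About 1 × 10^6 CFU/mL exponential-phase inoculum mixed 1:1 with two-fold peptide dilutions in medium containing 1 mM MgCl2 (final). Lowest concentration with no visible turbidity after 18 h at 37 °C.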

RAW264.7 [21] = test: Inhibition of LPS-induced IkappaB-alpha protein degradation in mouse RAW264.7 cells at 10 mg/L after 18 hrs by Western blot analysis; assay type: functional, cell-based; how it was run: as §1

H-LRRLRRRWWRRRLRRL-NH2
Activity (RAW264.7 [1]): Active
MIC (Escherichia coli): 16 µg/mL
CC10 (RAW264.7 [2]): 128 µg/mL
Activity (Pseudomonas aeruginosa [3]): Dose-dependent effect
Activity (Pseudomonas aeruginosa [4]): Active
Activity (Pseudomonas aeruginosa [5]): Dose-dependent effect
inhibition (RAW264.7 [6]): Active
MIC (Pseudomonas aeruginosa [7]): 16 µg/mL
MIC (Pseudomonas aeruginosa [8]): 16 µg/mL
Activity (RAW264.7 [9]): Active
MIC (Pseudomonas aeruginosa [10]): 8 µg/mL
MIC (Pseudomonas aeruginosa [11]): 8 µg/mL
Activity (Lipopolysaccharide (LPS) [12]): Dose-dependent effect
Activity (RAW264.7 [13]): Active
Activity (Lipopolysaccharide (LPS) [14]): Dose-dependent effect
MIC (Pseudomonas aeruginosa [15]): 16 µg/mL
inhibition (RAW264.7 [16]): Active
MIC (Pseudomonas aeruginosa [17]): 16 µg/mL
MIC (Pseudomonas aeruginosa [18]): 8 µg/mL
MIC (Pseudomonas aeruginosa [19]): 32 µg/mL
MIC (Pseudomonas aeruginosa [20]): 32 µg/mL
inhibition (RAW264.7 [21]): Active

H-LRRLRRRWWWRRRLRRL-NH2
Activity (RAW264.7 [1]): Active
MIC (Escherichia coli): 4 µg/mL
CC10 (RAW264.7 [2]): 256 µg/mL
Activity (Pseudomonas aeruginosa [3]): Dose-dependent effect
Activity (Pseudomonas aeruginosa [4]): Active
Activity (Pseudomonas aeruginosa [5]): Dose-dependent effect
inhibition (RAW264.7 [6]): Active
MIC (Pseudomonas aeruginosa [7]): 8 µg/mL
MIC (Pseudomonas aeruginosa [8]): 8 µg/mL
Activity (RAW264.7 [9]): Active
MIC (Pseudomonas aeruginosa [10]): 4 µg/mL
MIC (Pseudomonas aeruginosa [11]): 4 µg/mL
Activity (Lipopolysaccharide (LPS) [12]): Dose-dependent effect
Activity (RAW264.7 [13]): Active
Activity (Lipopolysaccharide (LPS) [14]): Dose-dependent effect
MIC (Pseudomonas aeruginosa [15]): 4 µg/mL
inhibition (RAW264.7 [16]): Active
MIC (Pseudomonas aeruginosa [17]): 8 µg/mL
MIC (Pseudomonas aeruginosa [18]): 4 µg/mL
MIC (Pseudomonas aeruginosa [19]): 4 µg/mL
MIC (Pseudomonas aeruginosa [20]): 16 µg/mL
inhibition (RAW264.7 [21]): Active

From ChEMBL document CHEMBL4007441, “Novel Design of Heptad Amphiphiles To Enhance Cell Selectivity, Salt Resistance, Antibiofilm Properties and Their Membrane-Disruptive Mechanism” (J Med Chem, 2017)
